One may read the ED50 as the midpoint of the dose-response relation.

What all share (format): functional
The test system of experiment [1] is Rattus norvegicus. Put plainly: Half-maximal effective dose was measured on rat blood glucose after administrating at 4 hr. The settings on record: Rattus norvegicus, Blood, 4 h; read-out: ED50. The method, boiled down: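 Adult fasted female Wistar rats (Chbb THOM, SPF, 200-220 g), food withdrawn 24 h; oral gavage of suspension in 1.5% Tylose (methylcellulose), 10 mL/kg. Retrobulbar blood under light halothane; glucose by hexokinase/G6PDH after HClO4 deproteinization, hourly to 4 h. ED50 from fit of glucose vs dose, y = b + [a × k/(k + x^nH)], Hill coefficient nH.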

Experiment [2] concerns Rattus norvegicus. Put plainly: Maximum % decrease of blood glucose (deltaBG) was observed within 4 hour after administration orally at 0.25 mg/kg dose to fasted adult female rats versus a control group. The settings on record: route oral. Summed up: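 Adult female Wistar rats (Chbb THOM, SPF; 200-220 g) fasted 24 h, N=7 per group. Compound suspended in 1.5% methylcellulose (Tylose) and dosed by oral gavage at 10 mL/kg. Retrobulbar blood was drawn under light halothane hourly for up to 4 h. Glucose was read by hexokinase/G6PDH after HClO4 deproteinisation. Value is the maximum % fall versus vehicle controls; Student's t-test, P ≤ 0.05.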

Experiment [3] deals with Rattus norvegicus. Briefly: Maximum % decrease of blood glucose (deltaBG) was observed within 4 hour after administration orally at 0.5 mg/kg dose to fasted adult female rats versus a control group. The settings on record: route oral. The method, boiled down: (§1)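 Female Wistar rats (Chbb THOM, SPF, 200-220 g), fasted 24 h, dosed orally by gavage as suspension in 1.5% Tylose methylcellulose (10 mL/kg). Whole blood from retrobulbar plexus under light halothane, deproteinized with 0.33 M HClO4; glucose by hexokinase/G6PDH, hourly up to 4 h. % decrease vs control group (N = 7), Student's t-test, P ≤ 0.05.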

Experiment [4] has as its system Rattus norvegicus. Briefly: Maximum % decrease of blood glucose (deltaBG) was observed within 4 hour after administration orally at 1 mg/kg dose to fasted adult female rats versus a control group. As to conditions: route oral, 1 mg/kg. Summed up: as §1
Experiment [5] has as its system Rattus norvegicus. Briefly: Maximum % decrease of blood glucose (deltaBG) was observed within 3 hour after administration orally at 0.5 mg/kg dose to fasted adult female rats versus a control group. The settings on record: route oral. The method, boiled down:
as §1

Experiment [6] relates to Rattus norvegicus. Put plainly: Maximum % decrease of blood glucose (deltaBG) was observed within 1 hour after administration orally at 0.1 mg/kg dose to fasted adult female rats versus a control group. The settings on record: route oral. The method, boiled down:
as §1

The subject of experiment [7] is Rattus norvegicus. Briefly: Maximum % decrease of blood glucose (deltaBG) was observed within 1 hr after administration orally at 0.5 mg/kg dose to fasted adult female rats versus a control group. As to conditions: route oral. Summed up: as §1
Experiment [8] deals with Rattus norvegicus. Put plainly: Maximum % decrease of blood glucose (deltaBG) was observed within 2 hour after administration orally at 0.1 mg/kg dose to fasted adult female rats versus a control group. As to conditions: route oral. Summed up:
as §1

Experiment [9] relates to Rattus norvegicus. Briefly: Maximum % decrease of blood glucose (deltaBG) was observed within 2 hour after administration orally at 0.5 mg/kg dose to fasted adult female rats versus a control group. As to conditions: route oral. Summed up: as §1
In experiment [10] the test system is Rattus norvegicus. Put plainly: Maximum % decrease of blood glucose (deltaBG) was observed within 3 hour after administration orally at 0.1 mg/kg dose to fasted adult female rats versus a control group. The settings on record: route oral. The method, boiled down: as §1
In experiment [11] the test system is Rattus norvegicus. Put plainly: Maximum % decrease of blood glucose (deltaBG) was observed within 4 hour after administration orally at 0.1 mg/kg dose to fasted adult female rats versus a control group. As to conditions: route oral, 0.1 mg/kg. The method, boiled down:
as §1

Experiment [12] relates to Rattus norvegicus. Briefly: Maximum % decrease of blood glucose (deltaBG) was observed within 4 hour after administration orally at 50 mg/kg dose to fasted adult female rats versus a control group. As to conditions: route oral. Summed up: as §1

Structures are written as SMILES. “And” between values parts separate entries of the source, which are not always exact repeats. Identical values can stand only once.

Consider `O=C(O)c1ccc(CCNC(=O)c2cc(Cl)ccc2N2CCCCCCCC2)cc1`, for which the ED50 in the experiment on Rattus norvegicus [1] turned out to be 0.38 mg/kg. Further, the “Delta BG” value in the experiment on Rattus norvegicus [2] was -13% and -18%; in the experiment on Rattus norvegicus [3], -33%; in the experiment with Rattus norvegicus [4], -40% and -39%.
`CCCC(NC(=O)Cc1ccc(C(=O)O)cc1)c1ccccc1N1CCCCC1` (centres undefined): the ED50 with Rattus norvegicus [1] worked out at 0.07 mg/kg. Moreover, the “Delta BG” value is on record as -23% in the experiment on Rattus norvegicus [5]; -27% with Rattus norvegicus [6]; -42% in the experiment with Rattus norvegicus [7]; -17% in the experiment with Rattus norvegicus [8]; -34% in the experiment on Rattus norvegicus [9]; -16% in the experiment with Rattus norvegicus [10]. Also, the “Delta BG” value in the experiment on Rattus norvegicus [11] is -27% and -9%; in the experiment on Rattus norvegicus [3] it was -18%.
Turning to `CCCC(NC(=O)Cc1ccccc1)c1ccccc1N1CCCCC1` (centres undefined), the “Delta BG” value in the experiment on Rattus norvegicus [12] is reported as -10%.
